Screens deposited in PubChem BioAssay by several laboratories.
The list is not random: actives were taken first. Their share in the collection is about 1.6%.
Neddyl block – cullin neddylation inhibition. P61081+Q13564. TR-FRET cullin neddylation, biochemical. inhibition, % at 25 µM. 360,000 compounds, 0.58% hits; in the data active = inhibition above about 36%
ASAP1 inh – inhibitors of human ASAP1 ArfGAP activity; ASAP1-stimulated ARF1 GTP hydrolysis, GDP FP detection; inhibition, % at 16.5 µM; 360,000 compounds, 0.19% hits; in the data active = inhibition above about 25%
Target sequence (Q9ULH1 325-724 limits assumed): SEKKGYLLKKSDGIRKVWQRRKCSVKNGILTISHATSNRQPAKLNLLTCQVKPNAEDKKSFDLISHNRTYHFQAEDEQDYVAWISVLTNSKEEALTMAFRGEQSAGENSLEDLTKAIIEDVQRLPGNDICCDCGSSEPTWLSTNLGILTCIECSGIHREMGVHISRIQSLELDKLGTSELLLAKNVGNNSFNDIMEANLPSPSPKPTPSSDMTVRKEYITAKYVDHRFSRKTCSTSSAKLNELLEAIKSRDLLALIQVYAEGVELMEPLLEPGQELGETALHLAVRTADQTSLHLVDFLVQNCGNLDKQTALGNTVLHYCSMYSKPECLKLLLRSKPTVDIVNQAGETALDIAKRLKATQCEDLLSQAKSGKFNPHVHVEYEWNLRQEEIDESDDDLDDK
Cardio protect – protects H9c2 cardiomyocytes from peroxide injury | protection from H2O2 cell death, % at 20 µM | H2O2 injury protection, ATPLite, 2 h | AID 588492 | 360,000 compounds, 0.63% hits;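 active = compounds giving at least 50% protection of heart cells from peroxide-induced death in the single-dose screen, raw or plate-pattern-corrected value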
ARFGAP1 inh – inhibitors of rat ARFGAP1; AID 651572; Q62848; Arfgap1-stimulated ARF1 GTP hydrolysis, GDP FP detection; inhibition, % at 16.5 µM; 360,000 compounds, 0.26% hits;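 active = inhibition above a per-plate limit, mean inhibition of low control wells plus 3 SD, cut at about 25% in these data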
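Material: truncated rat Arfgap1 GAP domain; Incubation: compound-enzyme preincubation 20 min, reaction 120 min, detection 60 min, 25 °C; Read-out: percent inhibition of Arfgap1-stimulated GTP hydrolysis; Technique: FP, GDP Alexa 633 tracer displaced from anti-GDP antibody, 620/688 nm; Controls: No-Arfgap1 wells (100%) versus DMSO full-reaction wells (0%); Replication: single well per compound.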
Numbers stand for hits; i = inactive; nt = not tested or not shown.

SMILES | Neddyl block | ASAP1 inh | Cardio protect | ARFGAP1 inh
O=C(/C=C\c1ccccc1)NCC(=O)N/N=C/c1ccc(O)cc1O | i | nt | 66 | nt
Cc1c(-c2ccccc2)oc2c(C(=O)OCC(=O)Nc3ccc(C(N)=O)cc3)cccc2c1=O | i | i | 74.0 | i
Cc1ccc(-c2noc(Cn3nc(C(=O)O)c4ccccc4c3=O)n2)cc1 | i | i | i | i
COc1cccc(/C=N/NC(=O)c2[nH]c(C)c(C(=O)N/N=C/c3cccc(OC)c3)c2C)c1 | i | i | 56 | i
O=C1N[C@@H](Cc2ccccc2)C(=O)N2[C@H]1CSCCS2(=O)=O | nt | i | nt | i
COc1ccccc1Nc1ncc(C(=O)N2CCN(Cc3ccc(OC)c(OC)c3OC)CC2)c2ccccc12 | 44 | i | i | i
CCOC(=O)[C@]12CCCC=C1N(CCc1ccc(OC)c(OC)c1)C(=O)[C@H](CC(=O)N1CCCCC1)C2 | i | i | nt | i
O=C(Nc1nc(-c2ccccn2)cs1)c1ccc(F)c(S(=O)(=O)N2CCOCC2)c1 | i | i | 65.1 | i
C=CCN=C1NC(c2ccccc2)C(C(=O)OC)=C(C)N1Cc1ccccc1C(F)(F)F (stereo not drawn) | nt | i | nt | i
O=C(Nc1ccc(N2CCOCC2)cc1)c1ccc([N+](=O)[O-])o1 | i | i | i | i
Cc1ccn2c(NC3CCCC3)c(-c3ccccn3)nc2c1 | 38 | i | i | i
CCOc1ccccc1NC(=O)c1oc2ccccc2c1NC(=O)C1CC1 | nt | i | i | i
Cc1ccnc(NCc2cc(Cl)cc(Cl)c2O)c1 | i | i | i | i
Cc1cc(-n2c(C)cc(C(=O)COc3ccc4ccc(=O)oc4c3)c2C)no1 | 55 | i | 70 | i
N#Cc1cccc2c1-c1ccccc1/C2=N/NC(N)=S | i | nt | i | nt
Cc1ccc(C(=O)Nc2ccccn2)cc1S(=O)(=O)N1CCOCC1 | i | i | i | i
O=C(NC1CCCC1)[C@@H]1CCCN1C(=O)[C@@H](NC(=O)N1CCOCC1)c1ccccc1 | nt | i | nt | i
COCCCNC(=O)c1cc2cc(Br)ccc2oc1=O | i | i | i | i
Cc1cc(C)c(OCC(=O)Nc2nc(-c3ccccn3)cs2)c(C)c1 | i | i | 63.1 | i
CCCCCCC12C(=Cc3cc4c(cc31)OCCO4)c1cc(OC)c(OC)cc1C(CC(=O)NCc1ccccc1)N2C(=O)OC (stereo not drawn) | nt | i | nt | i
CCOC(=O)CSc1nnc(CSc2nc3sc4c(c3c(=O)[nH]2)CCC4)n1C | i | i | 66 | i
COC(=O)C1=C(C)N(Cc2ccc(C(F)(F)F)cc2)C(=NCc2ccc3c(c2)OCO3)NC1c1cccc(Cl)c1 (stereo not drawn) | nt | i | nt | i
O=C(NC(C(=O)N1CCCC1C(=O)NC1CCCC1)c1ccccc1)c1cccs1 (stereo not drawn) | nt | i | nt | i
Nc1c(C(=O)NCCc2ccccc2)sc2nc(N3CCOCC3)c3c(c12)CCCC3 | i | i | i | i
COc1ccc2[nH]c(=O)c(CN(CCc3ccccc3)Cc3nnnn3CC3CCCO3)cc2c1 (stereo not drawn) | i | i | 76 | i
SMILES | Neddyl block | ASAP1 inh | Cardio protect | ARFGAP1 inh
O=C(NC(c1ccc(Cl)cc1)c1ccsc1)C1CCN(CCOc2ccc(Cl)cc2)CC1 (stereo not drawn) | i | i | i | i
O=c1[nH]c2ccccc2cc1CN(Cc1cccnc1)S(=O)(=O)c1ccc(Cl)cc1 | i | i | i | i
Cc1noc(C)c1Cn1nc(C(=O)O)c2ccccc2c1=O | i | i | 64 | i
O=C1c2ccccc2NC(c2ccc([N+](=O)[O-])cc2)N1O (stereo not drawn) | i | i | 62.0 | i
CC(C)CC1O[C@@H](C)[C@@H]2CN3CCc4c([nH]c5ccccc45)[C@@H]3C[C@@H]2N1C (stereo partly drawn) | nt | i | nt | i
CCCCCCCC[n+]1cccc2c3ccccc3ccc21 | nt | i | i | i
O=C(Nc1ccc(F)cc1)C(CCc1ccccc1)N1CCN(c2cccc(C(F)(F)F)n2)CC1 (stereo not drawn) | i | i | nt | i
O=C(Nc1nc(-c2ccccn2)cs1)C1CC1 | i | i | i | i
COc1cc(-c2nnc(-c3ccc(S(=O)(=O)c4ccccc4)cc3)o2)cc(OC)c1OC | i | i | i | i
CCN(CC)C(=O)CSc1nc2ccccc2c(=O)[nH]1 | i | i | 65 | i
COc1cc(Br)cc(C=Nc2cccc(C(F)(F)F)c2)c1O | i | i | 53.4 | i
O=c1[nH]c2cc3c(cc2cc1CN(Cc1nnnn1CC1CCCO1)C1CCCCC1)OCO3 (stereo not drawn) | nt | i | 57 | i
O=C(NCCc1c[nH]c2ccccc12)C(=O)NCC(c1ccco1)N1CCN(c2ccccc2F)CC1 (stereo not drawn) | i | nt | 63 | nt
Cc1ccc(O)c(C(=O)CC(=O)c2ccc(C(C)(C)C)cc2)c1 | i | i | 57 | i
CCOC(=O)C(C)N1C(=O)S/C(=C/c2ccc3c(c2)n(C)c(=O)n3C)C1=O (stereo not drawn) | i | i | i | i
